Active and inactive are the calls of the source. The rule behind the calls is not given here.
System: Trichophyton rubrum
Test: Antifungal activity against Trichophyton rubrum IBT 29284 at 50 uM after 7 days by micro broth dilution method
Type: functional
Details: not given
In short: (§1)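 T. rubrum IBT29284 was tested by broth microdilution using a 4-fold dilution series of 10 concentrations from 50 μM down to 0.2 μM, with 1% DMSO. The inoculum followed CLSI M38-A2, set to OD530 0.90–1.5 and diluted 50-fold in RPMI/MOPS at pH 7.00. Incubation was 7 days at 37 °C, read by OD. IC50 came from a variable-slope sigmoidal fit.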

SMILES	inhibition
COC1=CC(=O)[C@@]2(Oc3c(Cl)c(OC)cc(OC)c3C2=O)[C@H](C)C1	inactive
COc1cc(OC)c2c(c1Cl)O[C@@]1(C(=O)C=C(OCc3ccccc3)C[C@H]1C)C2=O	inactive
COc1cc(OC)c2c(c1Cl)O[C@@]1(C(=O)C=C(OCC3CC3)C[C@H]1C)C2=O	inactive
COC(=O)C1=CC(=O)C=C(OC)[C@]12Oc1c(Cl)c(C)c(Cl)c(O)c1C2=O	inactive
CCCOC1=CC(=O)[C@@]2(Oc3c(Cl)c(OC)cc(OC)c3C2=O)[C@H](C)C1	inactive
CCOC1=CC(=O)[C@@]2(Oc3c(Cl)c(OC)cc(OC)c3C2=O)[C@H](C)C1	inactive
COc1cc(OC)c2c(c1Cl)O[C@]1(C2=O)C(OCc2cccc3ccccc23)=C/C(=N\O)C[C@H]1C	inactive
COc1cc(OC)c2c(c1Cl)O[C@]1(C2=O)C(OCc2ccc(COC3=CC(=O)C[C@@H](C)[C@]34Oc3c(Cl)c(OC)cc(OC)c3C4=O)cc2)=CC(=O)C[C@H]1C	inactive

System: HeLa
Test: Cytotoxicity against human HeLa cells
Type: functional, cell-based
Details: not given

SMILES	IC50 [µM]
COC1=CC(=O)C[C@@H](C)[C@]12Oc1c(Cl)c(OC)cc(OC)c1C2=O [GRISEOFULVIN]	25

System: MDA-MB-231
Test: Cytotoxicity against human MDA-MB-231 cells assessed as cell viability at 50 uM after 48 hrs by MTT assay
Type: functional
Details: not given
In short: (§2)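 MDA-MB-231 cells were grown in L-15 with 10% FCS at 37 °C and seeded at (2-3) × 10^4 per well. Exposure was 24 and/or 48 h, then MTT for at least 4 h, with absorbance read at 570/630 nm. Each condition had at least 3 replicates, reported as mean ± SD of a representative experiment repeated at least three times.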

SMILES	inhibition
COC1=CC(=O)[C@@]2(Oc3c(Cl)c(OC)cc(OC)c3C2=O)[C@H](C)C1	inactive

Same assay, conditions: MDA-MB-231, 48 h

SMILES	inhibition at 50 µM [%]
COc1cc(OC)c2c(c1Cl)O[C@@]1(C(=O)C=C(OCc3ccccc3)C[C@H]1C)C2=O	< 50
CCOC1=CC(=O)[C@@]2(Oc3c(Cl)c(OC)cc(OC)c3C2=O)[C@H](C)C1	< 50

System: Trichophyton mentagrophytes
Test: Antifungal activity against Trichophyton mentagrophytes IBT 2724 after 7 days by micro broth dilution method
Type: functional, organism-based
Details: IBT 2724, 168 h
In short: (§3)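 T. mentagrophytes IBT2724 was tested by broth microdilution using an 8-fold dilution series of 10 concentrations from 50 μM down to 0.4 μM, with 1% DMSO. The inoculum was prepared per CLSI M38-A2, adjusted to OD530 0.90–1.5 and diluted 50-fold in RPMI/MOPS at pH 7.00. Plates ran 7 days at 37 °C with an OD read-out. IC50 came from a variable-slope sigmoidal fit.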

IC50 [µM]	SMILES
0.3	COc1cc(OC)c2c(c1Cl)O[C@]1(C2=O)C(OCc2ccccc2)=C/C(=N\O)C[C@H]1C
0.05	CCCOC1=CC(=O)C[C@@H](C)[C@]12Oc1c(Cl)c(OC)cc(OC)c1C2=O
0.19	COC1=C/C(=N\O)C[C@@H](C)[C@]12Oc1c(Cl)c(OC)cc(OC)c1C2=O
0.058	COC1=CC(=O)C[C@@H](C)[C@]12Oc1c(Cl)c(OC)cc(OC)c1C2=O [GRISEOFULVIN]

System: Trichophyton mentagrophytes
Test: Antifungal activity against Trichophyton mentagrophytes IBT 2724 at 50 uM after 7 days by micro broth dilution method
Type: functional
Details: not given
In short: as §3

SMILES	inhibition
COC1=CC(=O)[C@@]2(Oc3c(Cl)c(OC)cc(OC)c3C2=O)[C@H](C)C1	inactive
COC(=O)C1=CC(=O)C=C(OC)[C@]12Oc1c(Cl)c(C)c(Cl)c(O)c1C2=O	inactive
COc1cc(OC)c2c(c1Cl)O[C@]1(C2=O)C(OCc2cccc3ccccc23)=C/C(=N\O)C[C@H]1C	inactive
COc1cc(OC)c2c(c1Cl)O[C@]1(C2=O)C(OCc2ccc(COC3=CC(=O)C[C@@H](C)[C@]34Oc3c(Cl)c(OC)cc(OC)c3C4=O)cc2)=CC(=O)C[C@H]1C	inactive

Same assay, conditions: IBT 2724, 168 h

SMILES	inhibition at 50 µM [%]
COc1cc(OC)c2c(c1Cl)O[C@@]1(C(=O)C=C(OCc3ccccc3)C[C@H]1C)C2=O	< 50
COc1cc(OC)c2c(c1Cl)O[C@@]1(C(=O)C=C(OCC3CC3)C[C@H]1C)C2=O	< 50
CCCOC1=CC(=O)[C@@]2(Oc3c(Cl)c(OC)cc(OC)c3C2=O)[C@H](C)C1	< 50
CCOC1=CC(=O)[C@@]2(Oc3c(Cl)c(OC)cc(OC)c3C2=O)[C@H](C)C1	< 50

System: V79
Test: Cytotoxicity against Chinese hamster V79 cells
Type: functional, cell-based
Details: Cricetulus griseus

SMILES	IC50 [µM]
CCCOC1=CC(=O)C[C@@H](C)[C@]12Oc1c(Cl)c(OC)cc(OC)c1C2=O	0.7
COC1=CC(=O)C[C@@H](C)[C@]12Oc1c(Cl)c(OC)cc(OC)c1C2=O [GRISEOFULVIN]	8

System: MDA-MB-231
Test: Cytotoxicity against human MDA-MB-231 cells assessed as cell viability after 48 hrs by MTT assay
Type: functional, cell-based
Details: MDA-MB-231, 48 h
In short: as §2

SMILES	IC50 [µM]
COc1cc(OC)c2c(c1Cl)O[C@]1(C2=O)C(OCc2ccccc2)=C/C(=N\O)C[C@H]1C	1.4
COc1cc(OC)c2c(c1Cl)O[C@@]1(C(=O)C=C(OCC3CC3)C[C@H]1C)C2=O	52
COC(=O)C1=CC(=O)C=C(OC)[C@]12Oc1c(Cl)c(C)c(Cl)c(O)c1C2=O	9.9
CCCOC1=CC(=O)[C@@]2(Oc3c(Cl)c(OC)cc(OC)c3C2=O)[C@H](C)C1	43
COc1cc(OC)c2c(c1Cl)O[C@]1(C2=O)C(OCc2cccc3ccccc23)=C/C(=N\O)C[C@H]1C	8.3
CCCOC1=CC(=O)C[C@@H](C)[C@]12Oc1c(Cl)c(OC)cc(OC)c1C2=O	16
COC1=C/C(=N\O)C[C@@H](C)[C@]12Oc1c(Cl)c(OC)cc(OC)c1C2=O	12
COc1cc(OC)c2c(c1Cl)O[C@]1(C2=O)C(OCc2ccc(COC3=CC(=O)C[C@@H](C)[C@]34Oc3c(Cl)c(OC)cc(OC)c3C4=O)cc2)=CC(=O)C[C@H]1C	8.5
COC1=CC(=O)C[C@@H](C)[C@]12Oc1c(Cl)c(OC)cc(OC)c1C2=O [GRISEOFULVIN]	18

System: SCC114
Test: (§4) Cytotoxicity against human SCC114 cells by phenotype-based spindle multipolarity assay
Type: functional, cell-based
Details: not given

SMILES	inhibition
COC1=CC(=O)[C@@]2(Oc3c(Cl)c(OC)cc(OC)c3C2=O)[C@H](C)C1	inactive
COc1cc(OC)c2c(c1Cl)O[C@@]1(C(=O)C=C(OCc3ccccc3)C[C@H]1C)C2=O	inactive
COc1cc(OC)c2c(c1Cl)O[C@@]1(C(=O)C=C(OCC3CC3)C[C@H]1C)C2=O	inactive
CCCOC1=CC(=O)[C@@]2(Oc3c(Cl)c(OC)cc(OC)c3C2=O)[C@H](C)C1	inactive
CCOC1=CC(=O)[C@@]2(Oc3c(Cl)c(OC)cc(OC)c3C2=O)[C@H](C)C1	inactive

System: not listed separately
Test: as §4
Type: functional, cell-based
Details: not given

SMILES	IC50 [µM]
COC1=CC(=O)C[C@@H](C)[C@]12Oc1c(Cl)c(OC)cc(OC)c1C2=O [GRISEOFULVIN]	20

System: not listed separately
Test: Drug degradation in phosphate buffered saline at pH 7.4 assessed as compound hydrolysis after 48 hrs
Type: physicochemical
Details: read-out: Drug degradation
In short: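 Oximes were held in PBS at pH 7.4 for 48 h, and hydrolysis to the parent ketones was monitored.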

degraded at 48 h [%]	SMILES
< 5	COc1cc(OC)c2c(c1Cl)O[C@]1(C2=O)C(OCc2ccccc2)=C/C(=N\O)C[C@H]1C
< 5	COc1cc(OC)c2c(c1Cl)O[C@]1(C2=O)C(OCc2cccc3ccccc23)=C/C(=N\O)C[C@H]1C
< 5	COC1=C/C(=N\O)C[C@@H](C)[C@]12Oc1c(Cl)c(OC)cc(OC)c1C2=O

System: MDA-MB-231
Test: Ratio of griseofulvin IC50 to compound IC50 for human MDA-MB-231 cells
Type: functional
Details: not given

SMILES	Ratio IC50
COC(=O)C1=CC(=O)C=C(OC)[C@]12Oc1c(Cl)c(C)c(Cl)c(O)c1C2=O	2
COc1cc(OC)c2c(c1Cl)O[C@]1(C2=O)C(OCc2ccc(COC3=CC(=O)C[C@@H](C)[C@]34Oc3c(Cl)c(OC)cc(OC)c3C4=O)cc2)=CC(=O)C[C@H]1C	2

System: Trichophyton rubrum
Test: Antifungal activity against Trichophyton rubrum IBT 29284 after 7 days by micro broth dilution method
Type: functional, organism-based
Details: IBT 29284, 168 h
In short: as §1

IC50 [µM]	SMILES
7.9	COc1cc(OC)c2c(c1Cl)O[C@]1(C2=O)C(OCc2ccccc2)=C/C(=N\O)C[C@H]1C
0.62	CCCOC1=CC(=O)C[C@@H](C)[C@]12Oc1c(Cl)c(OC)cc(OC)c1C2=O
1.3	COC1=C/C(=N\O)C[C@@H](C)[C@]12Oc1c(Cl)c(OC)cc(OC)c1C2=O
0.38	COC1=CC(=O)C[C@@H](C)[C@]12Oc1c(Cl)c(OC)cc(OC)c1C2=O [GRISEOFULVIN]

Reference: ChEMBL document CHEMBL1955834, “Disparate SAR data of griseofulvin analogues for the dermatophytes Trichophyton mentagrophytes, T. rubrum, and MDA-MB-231 cancer cells” (J Med Chem, 2012)
